The text below walks through data of ChEMBL document CHEMBL3098079, “Discovery of hybrid Hsp90 inhibitors and their anti-neoplastic effects against gefitinib-resistant non-small cell lung cancer (NSCLC)” (2014).

Experiment [1] has as its system NCI-H1975. In words: Antiproliferative activity against gefitinib-resistant human NCI-H1975 cells after 1 to 3 days by MTS assay. The class given is functional. A digest of the protocol:
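H1975 (gefitinib-resistant NSCLC, T790M/L858R EGFR) cells exposed to compound at a range of concentrations; viability read by MTS assay at 1, 2 and 3 days of treatment. Data given as mean ± SD, n = 4.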
(In general: Tetrazolium dyes change colour on reduction, which living cells bring about.)

Experiment [2] has as its target Heat shock protein HSP 90-beta (Homo sapiens) (UniProt P08238). In words: Inhibition of HSP90 in gefitinib-resistant human NCI-H1975 cells assessed as degradation of EGFR at 40 uM after 24 hrs by Western blot method. It counts as cell-based. The gist of the method: (§1)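 H1975 cells treated 24 h with each compound at 40 μM; Hsp90 client proteins and Hsp70 probed by Western blot. Geldanamycin (1 μM) as positive control, DMSO as negative control.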
(Immunoblotting shows a protein as a band on a membrane.)

For experiment [3] the target is unchanged. In words: Inhibition of HSP90 in gefitinib-resistant human NCI-H1975 cells assessed as downregulation of Thr202/Tyr204 phosphorylated ERK1/2 level at 1 to 100 uM after 24 hrs by Western blot method. It counts as cell-based. A digest of the protocol: (§2)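 Dose-response immunoblotting: H1975 cells incubated 24 h with increasing compound concentrations, then lysates probed by Western blot for Hsp90 clients (EGFR, Her2, Met, Akt), downstream signaling proteins and Hsp70. Geldanamycin (1 μM) positive control; DMSO negative control.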

Experiment [4] shares this target. In words: Inhibition of HSP90 in gefitinib-resistant human NCI-H1975 cells assessed as downregulation of Ser473 phosphorylated AKT level at 1 to 100 uM after 24 hrs by Western blot method. It counts as cell-based. The gist of the method: as §2
For experiment [5] the target is unchanged. Briefly: Inhibition of HSP90 in gefitinib-resistant human NCI-H1975 cells assessed as downregulation of Tyr1068 phosphorylated EGFR level at 1 to 100 uM after 24 hrs by Western blot method. It counts as cell-based. A digest of the protocol: as §2
The subject of experiment [6] is NCI-H1975. In words: Downregulation of ERK1/2 in gefitinib-resistant human NCI-H1975 cells at 1 to 100 uM after 24 hrs by Western blot method. The class given is functional, cell-based. The gist of the method: as §2
The target of experiment [7] is Heat shock protein HSP 90-beta (Homo sapiens) (UniProt P08238). In words: Inhibition of HSP90 in gefitinib-resistant human NCI-H1975 cells assessed as transcriptional upregulation of Hsp70 after 24 hrs by Western blot method. It counts as cell-based. A digest of the protocol: as §2
The target is the same in experiment [8]. Briefly: Inhibition of HSP90 in gefitinib-resistant human NCI-H1975 cells assessed as degradation of AKT after 24 hrs by Western blot method. It counts as cell-based. The gist of the method:
as §2

The target is the same in experiment [9]. Briefly: Inhibition of HSP90 in gefitinib-resistant human NCI-H1975 cells assessed as degradation of MET after 24 hrs by Western blot method. The class given is cell-based. A digest of the protocol:
as §2

Experiment [10] has the same target. Briefly: Inhibition of HSP90 in gefitinib-resistant human NCI-H1975 cells assessed as degradation of HER2 after 24 hrs by Western blot method. The class given is cell-based. The gist of the method: as §2
The target is the same in experiment [11]. In words: Inhibition of HSP90 in gefitinib-resistant human NCI-H1975 cells assessed as degradation of EGFR after 24 hrs by Western blot method. It counts as cell-based. The gist of the method:
as §2

The target is the same in experiment [12]. In words: Inhibition of HSP90 in gefitinib-resistant human NCI-H1975 cells assessed as transcriptional upregulation of Hsp70 at 40 uM after 24 hrs by Western blot method. The class given is cell-based. A digest of the protocol:
as §1

For experiment [13] the target is unchanged. In words: Inhibition of HSP90 in gefitinib-resistant human NCI-H1975 cells assessed as degradation of AKT at 40 uM after 24 hrs by Western blot method. The class given is cell-based. The gist of the method: as §1
For experiment [14] the target is unchanged. Briefly: Inhibition of HSP90 in gefitinib-resistant human NCI-H1975 cells assessed as degradation of MET at 40 uM after 24 hrs by Western blot method. The class given is cell-based. A digest of the protocol:
as §1

The target is the same in experiment [15]. In words: Inhibition of HSP90 in gefitinib-resistant human NCI-H1975 cells assessed as degradation of HER2 at 40 uM after 24 hrs by Western blot method. It counts as cell-based. A digest of the protocol: as §1

As usually defined, the GI50 is the concentration that inhibits growth by half.

Calls of active or inactive are those of the source. The calls are words filed in the database; no cut-off is given here.

Chain of Heat shock protein HSP 90-beta (Homo sapiens) (P08238 whole entry): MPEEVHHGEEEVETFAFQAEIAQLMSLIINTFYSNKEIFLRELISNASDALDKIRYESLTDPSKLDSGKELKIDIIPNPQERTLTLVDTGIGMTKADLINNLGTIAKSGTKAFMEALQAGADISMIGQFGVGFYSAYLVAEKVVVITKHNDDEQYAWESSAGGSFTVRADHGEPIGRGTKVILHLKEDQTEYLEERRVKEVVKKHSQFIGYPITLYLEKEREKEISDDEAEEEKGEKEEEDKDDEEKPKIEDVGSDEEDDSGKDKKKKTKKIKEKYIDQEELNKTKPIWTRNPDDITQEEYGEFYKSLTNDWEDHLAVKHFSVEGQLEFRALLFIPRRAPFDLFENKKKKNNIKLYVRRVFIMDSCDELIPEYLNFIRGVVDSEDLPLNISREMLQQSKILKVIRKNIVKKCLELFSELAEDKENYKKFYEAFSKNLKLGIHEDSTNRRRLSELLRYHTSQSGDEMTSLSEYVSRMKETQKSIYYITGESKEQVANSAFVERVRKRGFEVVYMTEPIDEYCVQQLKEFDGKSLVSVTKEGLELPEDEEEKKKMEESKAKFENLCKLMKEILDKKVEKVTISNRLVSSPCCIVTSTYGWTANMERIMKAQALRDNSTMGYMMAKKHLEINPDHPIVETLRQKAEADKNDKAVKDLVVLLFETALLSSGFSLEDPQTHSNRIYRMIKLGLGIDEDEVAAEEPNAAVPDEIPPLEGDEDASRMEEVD

Take `CCNC(=O)c1n[nH]c(-c2cc(Cl)c(O)cc2O)c1-c1ccc(OC)cc1`: growth in the experiment on NCI-H1975 [1] was halved (GI50) at 1 µM.
For the molecule `CCCCn1c(Cc2cc(OC)c(OC)c(OC)c2)nc2c(N)ncnc21`, the GI50 in the experiment with NCI-H1975 [1] was determined as 50 µM.
For `O=C(/C=C/c1ccc(O)cc1O)c1cc(Cl)c(O)cc1O`, the inhibition entry in the experiment with NCI-H1975 [1] was “Dose-dependent effect”.
Turning to `COc1cc(/C=C/C(=O)c2cc(Cl)c(O)cc2O)cc(OC)c1OC`, the inhibition entry in experiment [2], in experiment [3], in experiment [4], in [5], in [12] and in [13] was “Active” in each case. The inhibition result in [14] and in [15] was “Active” in each case. This molecule registered a concentration for 50% growth inhibition (GI50) with NCI-H1975 [1] of 48 µM. Also, the inhibition entry (in the experiment on NCI-H1975 [1]; in [7]; in experiment [8]; in experiment [9]; in experiment [10]; in [11]) was “Dose-dependent effect” throughout. In addition, the outcome in the experiment on NCI-H1975 [6] was inactive.
For `COc1ccc(/C=C/C(=O)c2cc(Cl)c(O)cc2O)c(OC)c1`, the inhibition result with NCI-H1975 [1] is “Dose-dependent effect”.
